Measured values from ChEMBL document CHEMBL3763095, “Naphtho[1',2':4,5]imidazo[1,2-a]pyridine-5,6-diones: Synthesis, enzymatic reduction and cytotoxic activity” (Bioorg Med Chem Lett, 2016).

Legend:
Design in all cases: species or system Homo sapiens
[1] = substrate: O=C1C(=O)c2c(nc3ccccn23)-c2ccccc21; test: (§1) Activity of NADPH:cytochrome P-450R (unknown origin) assessed as NADPH oxidation by spectrophotometric analysis
Procedure, shortened: (§2)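 Initial rates of enzymatic reduction measured at varied compound concentrations with NADPH fixed at 150 µM. Reactivity expressed as apparent second-order k_cat/K_m, taken as the efficiency of reduction by the reduced free enzyme (ping-pong scheme).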

[2] = substrate: Cc1cccn2c3c(nc12)-c1ccccc1C(=O)C3=O; test: as §1; procedure, shortened: as §2
[3] = substrate: O=C1C(=O)c2c(nc3ncccn23)-c2ccccc21; test: as §1; procedure, shortened: as §2
[4] = substrate: Cc1ccc2nc3c(n2c1)C(=O)C(=O)c1ccccc1-3; test: as §1; procedure, shortened: as §2
[5] = substrate: O=C1C(=O)c2c(nc3ccc(F)cn23)-c2ccccc21; test: as §1; procedure, shortened: as §2
[6] = substrate: O=C1C(=O)c2c(nc3ccc(Br)cn23)-c2ccccc21; test: as §1; procedure, shortened: as §2
[7] = substrate: COc1ccc2nc3c(n2c1)C(=O)C(=O)c1ccccc1-3; test: as §1; procedure, shortened: as §2
[8] = substrate: O=C1C(=O)c2c(nc3ccc(Cl)cn23)-c2ccccc21; test: as §1; procedure, shortened: as §2
[9] = substrate: Cc1ccn2c3c(nc2c1)-c1ccccc1C(=O)C3=O; test: as §1; procedure, shortened: as §2
[10] = substrate: O=C1C(=O)c2c(nc3ccc(C(F)(F)F)cn23)-c2ccccc21; test: as §1; procedure, shortened: as §2
[11] = substrate: O=C1C(=O)c2c(nc3ccccn23)-c2ccc([N+](=O)[O-])cc21; test: as §1; procedure, shortened: as §2
[12] = substrate: O=C1C(=O)c2c(nc3ccc([N+](=O)[O-])cn23)-c2ccccc21; test: as §1; procedure, shortened: as §2
[13] = substrate: O=C1C(=O)c2c(nc3ccc4ccccc4n23)-c2ccccc21; test: as §1; procedure, shortened: as §2

B1: NADPH--cytochrome P450 reductase (Homo sapiens) (protein)
chain: MGDSHVDTSSTVSEAVAEEVSLFSMTDMILFSLIVGLLTYWFLFRKKKEEVPEFTKIQTLTSSVRESSFVEKMKKTGRNIIVFYGSQTGTAEEFANRLSKDAHRYGMRGMSADPEEYDLADLSSLPEIDNALVVFCMATYGEGDPTDNAQDFYDWLQETDVDLSGVKFAVFGLGNKTYEHFNAMGKYVDKRLEQLGAQRIFELGLGDDDGNLEEDFITWREQFWPAVCEHFGVEATGEESSIRQYELVVHTDIDAAKVYMGEMGRLKSYENQKPPFDAKNPFLAAVTTNRKLNQGTERHLMHLELDISDSKIRYESGDHVAVYPANDSALVNQLGKILGADLDVVMSLNNLDEESNKKHPFPCPTSYRTALTYYLDITNPPRTNVLYELAQYASEPSEQELLRKMASSSGEGKELYLSWVVEARRHILAILQDCPSLRPPIDHLCELLPRLQARYYSIASSSKVHPNSVHICAVVVEYETKAGRINKGVATNWLRAKEPAGENGGRALVPMFVRKSQFRLPFKATTPVIMVGPGTGVAPFIGFIQERAWLRQQGKEVGETLLYYGCRRSDEDYLYREELAQFHRDGALTQLNVAFSREQSHKVYVQHLLKQDREHLWKLIEGGAHIYVCGDARNMARDVQNTFYDIVAELGAMEHAQAVDYIKKLMTKGRYSLDVWS
kcat/Km [1]: 3.1e+07 M⁻¹ s⁻¹ | kcat/Km [2]: 1.3e+07 M⁻¹ s⁻¹ | kcat/Km [3]: 3.4e+07 M⁻¹ s⁻¹ | kcat/Km [4]: 8.9e+06 M⁻¹ s⁻¹ | kcat/Km [5]: 2.4e+07 M⁻¹ s⁻¹ | kcat/Km [6]: 3.7e+07 M⁻¹ s⁻¹ | kcat/Km [7]: 2.9e+07 M⁻¹ s⁻¹ | kcat/Km [8]: 5.4e+07 M⁻¹ s⁻¹ | kcat/Km [9]: 1.4e+07 M⁻¹ s⁻¹ | kcat/Km [10]: 3.5e+07 M⁻¹ s⁻¹ | kcat/Km [11]: 7.2e+07 M⁻¹ s⁻¹ | kcat/Km [12]: 5.9e+07 M⁻¹ s⁻¹ | kcat/Km [13]: 5.6e+06 M⁻¹ s⁻¹
